# Screening results from PubChem BioAssay.
# ADAM17 inh – inhibits human ADAM17 | AID 720648 | inhibition, % at 6.95 µM | actives 0.83% (n = 370,000) | recombinant ADAM17, EDANS/DABCYL FRET peptide cleavage | P78536;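 active = inhibition above the mean of compounds lying between control limits plus 3 SD, set per campaign, cut at about 8.5% in these data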;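 note: 0% = DMSO-only wells as the low control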
# SENP1 inh – inhibitors of human SENP1 SUMO protease catalytic domain; Q9P0U3; recombinant SENP1 catalytic domain, CyPet-SUMO1-YPet FRET cleavage; inhibition, % at 10 µM; actives 0.21% (n = 360,000); AID 624204;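 active = inhibition at least 30% at 10 µM, raw YFP signal under a set limit, fluorescence ratio 0.5 to 1.5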;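 note: 0% = enzyme with DMSO and 100% = no enzyme wells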
#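 System: Recombinant human SENP1 catalytic domain, His6-tagged | Incubation: Enzyme reaction for 50 min at room temperature, dark | Medium: Tris pH 8 with BME, BSA, NP40 and catalase | Also added: 25 nM SUMO1 FRET substrate | Compound: 10 µM single point, 0.5% DMSO | Measured by: FRET fluorescence in CFP and YFP emission channels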
# ADAM10 inh – inhibitors of human ADAM10 | O14672 | AID 720582 | inhibition, % at 7 µM | recombinant ADAM10, EDANS/DABCYL FRET peptide cleavage, 3 h | actives 0.62% (n = 370,000);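 active = inhibition above a per-campaign cutoff equal to the mean of compounds falling between control-based bounds plus 3 SD, cut at about 20% in these data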;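 note: 0% = DMSO wells while the 100% control is not disclosed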
# FAS TE block – blocks the thioesterase domain of human fatty acid synthase; P49327; recombinant FAS-TE, OMFH fluorogenic substrate, fluorescence endpoint; inhibition, % at 15 µM; actives 0.67% (n = 360,000); AID 602261;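 active = compounds whose normalised, plate-corrected inhibition of enzyme fluorescence in the single-dose primary screen is 50% or more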;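 note: 0% = DMSO with enzyme and 100% = substrate without enzyme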
# ADAM10 confirm – confirmation of inhibitors of human ADAM10 | AID 743208 | shares compounds with ADAM10 inh | ADAM10 QFRET peptide cleavage, EDANS fluorescence | inhibition, % at 6.95 µM | actives 1% (n = 2,100);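 active = inhibition above about 20% chosen separately for each screening run, limit read from the data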;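 note: 0% = DMSO wells and 100% = marimastat wells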
# ADAM17 ctr – counter-screen for ADAM10 exosite inhibitors: inhibitors of human ADAM17; shares compounds with ADAM10 inh; AID 743214; inhibition, % at 6.95 µM; ADAM17 QFRET peptide cleavage, EDANS fluorescence; actives 0.5% (n = 2,100);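 active = mean triplicate inhibition above the solvent-only control wells' mean plus 3 SD, cut at about 12% in these data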;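 note: 0% = DMSO wells and 100% = marimastat wells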
# ADAM10 ctr – counter-screen for ADAM17 exosite inhibitors: inhibitors of human ADAM10; shares compounds with ADAM17 inh; AID 743256; recombinant ADAM10, EDANS/DABCYL FRET peptide cleavage, 3 h; actives 47% (n = 2,900); inhibition, % at 6.95 µM;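 active = mean inhibition over the triplicate runs exceeds the activity threshold set in the earlier primary screen, cut at about 20% in these data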;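 note: 0% = DMSO wells and 100% = marimastat wells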
# ADAM17 confirm – confirmation of inhibitors of human ADAM17 | recombinant ADAM17, EDANS/DABCYL QFRET peptide cleavage | inhibition, % at 6.95 µM | shares compounds with ADAM17 inh | actives 65% (n = 2,900);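 active = mean inhibition across replicates above the hit cutoff set in the primary screen, cut at about 8.5% in these data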;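 note: 0% = DMSO wells and 100% = marimastat wells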
# * hit, by the source's call; / = no result given. An excerpt weighted towards active compounds, which were near 1.9% of everything screened.
SMILES,ADAM17 inh,SENP1 inh,ADAM10 inh,FAS TE block,ADAM10 confirm,ADAM17 ctr,ADAM10 ctr,ADAM17 confirm
COc1ccc2ccccc2c1C=NNC(=O)c1cc(-c2ccc(C)c(C)c2)n[nH]1,-6,/,-17,/,/,/,/,/
COCCNC(=S)N1CCN(c2nc(-c3cccc(OC)c3)cs2)CC1,5,1,21*,6,1,0,/,/
CCOC(=O)c1c(N)sc(C(O)(C(F)(F)F)C(F)(F)F)c1-c1ccc(Cl)cc1,11*,-2,37*,47,8,2,47*,24*
COc1cc(-n2c(C)nc3cc(C(=O)N4CCN(C(C)=O)CC4)ccc32)cc(OC)c1OC,3,/,-13,/,/,/,/,/
COc1ccccc1C(=O)n1ccc2ccc(-c3ccc4ccn(Cc5ccccc5)c4c3)cc21,-41,/,-221,/,/,/,/,/
O=C(OCC(=O)c1c[nH]c2ccccc12)c1cccc(S(=O)(=O)N2CCCCCC2)c1,12*,-3,27*,20,8,2,18,8.7*
C/C(=N\Nc1ccc(C(F)(F)F)cn1)c1ccc(S(=O)(=O)NCc2ccco2)cc1,3,2,9,-18,/,/,/,/
CCOc1ccc(NS(=O)(=O)c2cc(NC(=O)c3ccc(C)cc3)ccc2Cl)cc1,13*,3,28*,43,8,2,39*,22*
COc1ccc(N(CC(O)Cn2c3ccccc3c3ccccc32)S(=O)(=O)c2ccccc2)cc1 (configuration not stated),13*,2,31*,15,191*,41*,-3,12*
Nn1c(SC/C=C/c2ccccc2)nnc1-c1cccnc1,-4,0,-5,-9,/,/,/,/
COc1ccc(-c2n[nH]c(=S)n2-c2cc(OC)ccc2OC)cc1,-1,3,0,-6,/,/,/,/
CCN1CCN(Cc2ccc(NC(=O)c3ccc(C)c(NC(=O)C(=O)c4c[nH]c5ccccc45)c3)cc2C(F)(F)F)CC1,7,0,18,-22,/,/,/,/
O=S(=O)(c1cc2ccccc2s1)n1c(CN2CCOCC2)nc2ccccc21,-6,/,-7,/,/,/,/,/
NC(=O)C1CCN(c2nc(-c3ccc(OCc4ccccc4)cc3)cs2)CC1,-5,/,8,/,/,/,/,/
Cc1ccccc1-c1cnc(C(O)c2ccc(-c3ccccc3)cc2)[nH]1 (configuration not stated),9.1*,1,23*,7,6,2,14,8
O=[N+]([O-])c1cc(Cl)cc(/C=N/NC(=S)Nc2ccc(S(=O)(=O)N3CCOCC3)cc2)c1O,17*,13,35*,28,8,1,29*,18*
COC(=O)c1cc(NC(=O)Nc2cccc(Cl)c2)ccc1Cl,8,3,20*,34,6,1,/,/
CC[C@]12c3[nH]c4ccc(Cl)cc4c3CCN1C(=O)[C@@H](CC(=O)NCc1ccc(OC)c(OC)c1)C[C@@H]2C(=O)N1CCN(C(=O)C2CC2)CC1,0,-3,1,4,/,/,/,/
Cc1cc(-c2n[nH]c(=S)n2N=Cc2ccc(-c3ccccc3)cc2)n[nH]1,-1,/,0,/,/,/,/,/
CCCCc1c(-c2ccccc2OC)ncn1Cc1ccc(C)cc1,-1,/,-1,/,/,/,/,/
Cc1ccc(NC(=O)CSc2nnc(CSc3nc(C)cc(C)n3)n2Cc2ccco2)c(C)c1,2,-1,2,3,/,/,/,/
COc1ccc(C(=O)Nc2ccc(Cl)c(S(=O)(=O)Nc3ccccc3OC)c2)cc1,13*,2,21*,26,4,2,40*,23*
O=C(CCc1ccccc1)N[C@H]1[C@H](OC(=O)c2cnccn2)CCC[C@]12C(=O)N(Cc1ccccc1)c1ccccc12,-1,/,-4,/,/,/,/,/
OC(c1ccccc1)(c1nc(-c2cccc(F)c2)cs1)C(F)(F)F (configuration not stated),12*,2,33*,41,8,2,39*,18*
O=C(Nc1cccc(C(F)(F)F)c1)N1CCC(c2nc(-c3ccc(F)cc3)no2)CC1,9.6*,-48,21*,29,6,2,34*,17*
SMILES,ADAM17 inh,SENP1 inh,ADAM10 inh,FAS TE block,ADAM10 confirm,ADAM17 ctr,ADAM10 ctr,ADAM17 confirm
Cc1ccc(-n2c(SCC(=O)Nc3cccc(S(N)(=O)=O)c3)nc3ccccc32)cc1,12*,-1,20*,24,11,4,26*,14*
Cc1ccc2c(c1)-c1c(cnn1CC(=O)NCCc1ccccc1F)CO2,-3,/,-4,/,/,/,/,/
COc1ccc(C(=O)CSc2nnc(-c3n[nH]c4c3CCC4)n2N)cc1OC,-1,/,0,/,/,/,/,/
O=S(=O)(Nc1ccccc1Cl)c1ccc(-c2ccccn2)s1,-3,4,5,-3,/,/,/,/
O=C(N/N=C/c1cn(-c2cccs2)nc1-c1ccccc1)c1ccccc1Cl,8,-1,20*,36,14,5,/,/
Cc1ccc(S(=O)(=O)N2CCN(C(=O)COC(=O)CCOc3ccccc3)CC2)c(C)c1,1,1,-7,14,/,/,/,/
O=S1(=O)c2ccccc2-c2c(nnn2CC2CCCCC2)CN1C1CC1,-1,/,0,/,/,/,/,/
Cc1ccccc1C(=O)N1CCC(Oc2cccnc2)CC1,-4,/,-5,/,/,/,/,/
OC(c1ccc(F)c(F)c1)c1nc(-c2ccc(F)c(Cl)c2)cs1 (configuration not stated),8.9*,2,22*,33,8,2,36*,16*
CC(C)C[C@@H]1COc2cc(N3CCCC3)ccc2S(=O)(=O)N1,-4,/,-8,/,/,/,/,/
C=C(C)COc1ccc(-c2nc(N)ncc2-c2ccc(OC)cc2)c(O)c1,16*,/,27*,/,6,4,13,17*
CCC[C@H]1CN(c2ccc(Br)cc2)C(=O)[C@@H]1CC(=O)Nc1ccccc1,18*,2,24*,18,0,0,20*,4
